From ChEMBL document CHEMBL1165965, “Synthesis and structure-activity relationships of 1,2,3,4-tetrahydropyrido[2,3-b]pyrazines as potent and selective inhibitors of the anaplastic lymphoma kinase” (Bioorg Med Chem, 2010)

How the values were obtained:
[1] = target: Mitogen-activated protein kinase kinase kinase 1 (Homo sapiens) (UniProt Q13233); experiment: Inhibition of MAP3K1 at 1 uM
[2] = target: T1, Mitogen-activated protein kinase kinase kinase 3 (Homo sapiens) (UniProt Q99759); experiment: Inhibition of MAP3K3 at 1 uM
T1 sequence (whole entry): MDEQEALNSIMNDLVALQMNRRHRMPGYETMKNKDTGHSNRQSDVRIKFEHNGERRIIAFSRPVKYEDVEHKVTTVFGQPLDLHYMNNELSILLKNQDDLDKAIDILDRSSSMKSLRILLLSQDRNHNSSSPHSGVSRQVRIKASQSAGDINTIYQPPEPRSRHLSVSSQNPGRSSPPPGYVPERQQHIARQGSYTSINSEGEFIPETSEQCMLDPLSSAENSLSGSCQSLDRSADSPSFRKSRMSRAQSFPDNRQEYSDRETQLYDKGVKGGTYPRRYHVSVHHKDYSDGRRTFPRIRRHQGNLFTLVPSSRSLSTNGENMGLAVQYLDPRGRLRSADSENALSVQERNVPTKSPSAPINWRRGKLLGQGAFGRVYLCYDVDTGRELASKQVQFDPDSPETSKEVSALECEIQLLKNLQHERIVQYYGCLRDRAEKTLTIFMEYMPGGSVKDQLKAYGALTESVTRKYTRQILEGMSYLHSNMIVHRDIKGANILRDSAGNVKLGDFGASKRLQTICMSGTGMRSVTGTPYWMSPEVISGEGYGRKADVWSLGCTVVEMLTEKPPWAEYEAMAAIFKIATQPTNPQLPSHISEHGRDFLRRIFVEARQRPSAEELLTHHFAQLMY

[3] = target: Serine/threonine-protein kinase MARK1 (Homo sapiens) (UniProt Q9P0L2); experiment: Inhibition of MARK1 at 1 uM
Method in brief: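 Kinase-panel screen using KINOMEscan technology, with 250–400 kinases per panel. Each compound was tested at a single concentration, and inhibition of each kinase was recorded. Selectivity was summarised as S(90), the fraction of kinases inhibited by more than 90%.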

[4] = target: Serine/threonine-protein kinase MRCK beta (Homo sapiens) (UniProt Q9Y5S2); experiment: Inhibition of MRCKB at 1 uM
[5] = target: Mitogen-activated protein kinase 11 (Homo sapiens) (UniProt Q15759); experiment: Inhibition of p38-beta at 1 uM
[6] = target: T2, Phosphorylase b kinase gamma catalytic chain, liver/testis isoform (Homo sapiens) (UniProt P15735); experiment: Inhibition of PHKG2 at 1 uM
T2 sequence (whole entry): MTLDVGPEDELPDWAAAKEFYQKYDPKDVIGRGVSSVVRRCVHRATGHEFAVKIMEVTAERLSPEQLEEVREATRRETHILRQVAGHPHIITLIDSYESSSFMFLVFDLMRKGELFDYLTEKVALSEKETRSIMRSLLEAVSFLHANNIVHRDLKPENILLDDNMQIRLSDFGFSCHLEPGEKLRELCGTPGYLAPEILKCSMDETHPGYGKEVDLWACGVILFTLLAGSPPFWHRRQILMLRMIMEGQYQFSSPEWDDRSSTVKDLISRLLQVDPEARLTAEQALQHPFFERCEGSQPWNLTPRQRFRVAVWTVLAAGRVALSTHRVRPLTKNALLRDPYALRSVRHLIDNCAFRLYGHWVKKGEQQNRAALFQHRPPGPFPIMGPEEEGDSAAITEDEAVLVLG

[7] = target: Phosphatidylinositol 4,5-bisphosphate 3-kinase catalytic subunit alpha isoform (Homo sapiens) (UniProt P42336); experiment: Inhibition of PIK3CA at 1 uM
[8] = target: Serine/threonine-protein kinase 16 (Homo sapiens) (UniProt O75716); experiment: Inhibition of STK16 at 1 uM
[9] = target: STE20/SPS1-related proline-alanine-rich protein kinase (Homo sapiens) (UniProt Q9UEW8); experiment: Inhibition of STK39 at 1 uM
[10] = target: Serine/threonine-protein kinase tousled-like 2 (Homo sapiens) (UniProt Q86UE8); experiment: Inhibition of TLK2 at 1 uM
[11] = target: Vascular endothelial growth factor receptor 2 (Homo sapiens) (UniProt P35968); experiment: Inhibition of VEGFR2 at 1 uM
[12] = test system: Tyrosine-protein kinase ABL1 (Homo sapiens), P00519 [F317I]; experiment: Inhibition of ABL1 F317I mutant at 1 uM
[13] = test system: Serine/threonine-protein kinase B-raf (Homo sapiens), P15056 [V600E]; experiment: Inhibition of BRAF V600E mutant at 1 uM
Method in brief: (§1)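 Ambit KINOMEscan screen at a single concentration across a 250–400 kinase panel, recorded as percent inhibition. Selectivity was expressed as S(90), the fraction of kinases inhibited >90%.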

[14] = target: Calcium/calmodulin-dependent protein kinase type 1G (Homo sapiens) (UniProt Q96NX5); experiment: Inhibition of CAMK1G at 1 uM; method in brief: as §1
[15] = target: Cyclin-dependent kinase 19 (Homo sapiens) (UniProt Q9BWU1); experiment: Inhibition of CDK11 at 1 uM
[16] = target: Cyclin-dependent kinase 2 (Homo sapiens) (UniProt P24941); experiment: Inhibition of CDK2 at 1 uM; method in brief: as §1
[17] = target: Cyclin-dependent kinase 8 (Homo sapiens) (UniProt P49336); experiment: Inhibition of CDK8 at 1 uM
[18] = test system: Epidermal growth factor receptor (Homo sapiens), P00533 [L858R]; experiment: Inhibition of EGFR L858R mutant at 1 uM; assay type: protein assay
Method in brief: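 Single-concentration screen using Ambit Bioscience KINOMEscan technology across a panel of 250–400 kinases. Per-kinase inhibition from this screen was summarized as S(90), the fraction of kinases inhibited by more than 90%.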

[19] = Inhibition of FLT3 ITD mutant at 1 uM
Method in brief: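 Single-concentration screen on the Ambit KINOMEscan platform, run against a panel of 250–400 kinases. Per-kinase inhibition was also summarized as S(90), the fraction of kinases inhibited by more than 90%.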

Sequence of Epidermal growth factor receptor (Homo sapiens), P00533 [L858R] (P00533 whole entry L858R): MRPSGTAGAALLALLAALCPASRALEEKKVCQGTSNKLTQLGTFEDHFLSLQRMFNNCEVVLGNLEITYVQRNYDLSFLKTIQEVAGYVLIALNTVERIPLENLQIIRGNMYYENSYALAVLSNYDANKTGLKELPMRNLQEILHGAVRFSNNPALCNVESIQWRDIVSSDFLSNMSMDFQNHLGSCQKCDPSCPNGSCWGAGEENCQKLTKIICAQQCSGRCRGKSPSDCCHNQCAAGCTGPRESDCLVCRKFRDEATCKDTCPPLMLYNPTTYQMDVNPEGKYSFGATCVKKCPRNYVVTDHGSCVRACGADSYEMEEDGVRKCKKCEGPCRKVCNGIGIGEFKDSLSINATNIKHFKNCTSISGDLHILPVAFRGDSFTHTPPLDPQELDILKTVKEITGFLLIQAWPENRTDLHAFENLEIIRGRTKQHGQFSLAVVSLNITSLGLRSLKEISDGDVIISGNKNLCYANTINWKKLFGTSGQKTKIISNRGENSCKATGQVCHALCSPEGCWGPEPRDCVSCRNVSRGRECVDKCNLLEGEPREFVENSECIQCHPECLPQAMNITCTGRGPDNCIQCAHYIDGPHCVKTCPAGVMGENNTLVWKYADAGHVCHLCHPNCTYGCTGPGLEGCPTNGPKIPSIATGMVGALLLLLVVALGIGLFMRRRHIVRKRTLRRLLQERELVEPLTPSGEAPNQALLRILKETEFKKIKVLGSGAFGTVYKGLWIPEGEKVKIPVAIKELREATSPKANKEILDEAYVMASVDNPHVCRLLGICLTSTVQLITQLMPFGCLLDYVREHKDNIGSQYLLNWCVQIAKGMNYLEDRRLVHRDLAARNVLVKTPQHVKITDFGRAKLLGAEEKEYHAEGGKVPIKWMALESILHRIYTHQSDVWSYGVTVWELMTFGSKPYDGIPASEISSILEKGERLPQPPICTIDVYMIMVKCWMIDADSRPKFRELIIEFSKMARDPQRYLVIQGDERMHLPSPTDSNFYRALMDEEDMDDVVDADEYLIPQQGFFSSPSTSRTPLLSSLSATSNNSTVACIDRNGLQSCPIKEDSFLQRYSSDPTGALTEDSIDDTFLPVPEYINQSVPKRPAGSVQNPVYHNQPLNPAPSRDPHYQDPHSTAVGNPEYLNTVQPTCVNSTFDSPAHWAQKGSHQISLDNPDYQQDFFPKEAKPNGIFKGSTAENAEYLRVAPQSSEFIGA
Sequence of Cyclin-dependent kinase 8 (Homo sapiens) (P49336 whole entry): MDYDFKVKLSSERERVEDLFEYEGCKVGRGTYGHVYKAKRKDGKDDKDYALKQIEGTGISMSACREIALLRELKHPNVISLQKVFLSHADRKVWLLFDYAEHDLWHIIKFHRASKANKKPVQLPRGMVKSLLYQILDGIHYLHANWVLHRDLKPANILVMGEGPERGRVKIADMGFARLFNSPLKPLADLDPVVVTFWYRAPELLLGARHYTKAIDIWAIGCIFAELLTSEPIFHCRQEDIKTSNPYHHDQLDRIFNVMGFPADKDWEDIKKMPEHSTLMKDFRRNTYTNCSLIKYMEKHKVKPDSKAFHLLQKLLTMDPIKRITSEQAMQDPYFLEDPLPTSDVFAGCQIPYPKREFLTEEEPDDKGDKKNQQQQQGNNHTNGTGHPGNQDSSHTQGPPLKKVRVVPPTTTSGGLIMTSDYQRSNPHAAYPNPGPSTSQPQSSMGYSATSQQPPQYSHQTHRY
Sequence of Mitogen-activated protein kinase 11 (Homo sapiens) (Q15759 whole entry, canonical isoform): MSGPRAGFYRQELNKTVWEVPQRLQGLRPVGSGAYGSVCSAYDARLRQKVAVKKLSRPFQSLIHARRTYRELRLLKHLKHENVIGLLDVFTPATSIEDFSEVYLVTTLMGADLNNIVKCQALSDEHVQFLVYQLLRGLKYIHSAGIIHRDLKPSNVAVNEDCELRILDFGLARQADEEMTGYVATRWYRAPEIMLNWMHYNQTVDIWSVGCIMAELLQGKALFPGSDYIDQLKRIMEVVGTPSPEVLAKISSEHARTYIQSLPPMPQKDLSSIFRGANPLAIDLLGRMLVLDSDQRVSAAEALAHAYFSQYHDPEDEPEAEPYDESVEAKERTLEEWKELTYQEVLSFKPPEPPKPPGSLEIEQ
Sequence of Serine/threonine-protein kinase tousled-like 2 (Homo sapiens) (Q86UE8 whole entry, looked up): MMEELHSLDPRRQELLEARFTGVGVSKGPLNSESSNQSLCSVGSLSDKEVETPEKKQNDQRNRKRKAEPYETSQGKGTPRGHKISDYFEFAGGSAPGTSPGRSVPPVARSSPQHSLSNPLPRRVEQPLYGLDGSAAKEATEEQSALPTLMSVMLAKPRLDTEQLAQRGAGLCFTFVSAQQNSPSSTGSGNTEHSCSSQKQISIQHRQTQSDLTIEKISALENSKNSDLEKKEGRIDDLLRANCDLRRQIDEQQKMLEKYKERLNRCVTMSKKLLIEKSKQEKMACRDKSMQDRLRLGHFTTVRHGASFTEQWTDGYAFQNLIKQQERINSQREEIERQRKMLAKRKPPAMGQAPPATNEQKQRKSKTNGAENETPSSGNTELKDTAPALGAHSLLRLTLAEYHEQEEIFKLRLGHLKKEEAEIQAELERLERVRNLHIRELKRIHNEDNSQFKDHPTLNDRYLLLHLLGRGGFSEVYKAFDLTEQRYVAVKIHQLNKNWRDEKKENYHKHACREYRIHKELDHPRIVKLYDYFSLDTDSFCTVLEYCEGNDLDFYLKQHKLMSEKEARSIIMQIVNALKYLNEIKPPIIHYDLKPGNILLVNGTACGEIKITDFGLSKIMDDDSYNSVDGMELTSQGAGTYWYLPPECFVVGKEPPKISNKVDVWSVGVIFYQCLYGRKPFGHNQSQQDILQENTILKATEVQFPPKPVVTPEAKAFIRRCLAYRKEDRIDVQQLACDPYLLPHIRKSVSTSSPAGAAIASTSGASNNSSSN
Sequence of Cyclin-dependent kinase 19 (Homo sapiens) (Q9BWU1 whole entry): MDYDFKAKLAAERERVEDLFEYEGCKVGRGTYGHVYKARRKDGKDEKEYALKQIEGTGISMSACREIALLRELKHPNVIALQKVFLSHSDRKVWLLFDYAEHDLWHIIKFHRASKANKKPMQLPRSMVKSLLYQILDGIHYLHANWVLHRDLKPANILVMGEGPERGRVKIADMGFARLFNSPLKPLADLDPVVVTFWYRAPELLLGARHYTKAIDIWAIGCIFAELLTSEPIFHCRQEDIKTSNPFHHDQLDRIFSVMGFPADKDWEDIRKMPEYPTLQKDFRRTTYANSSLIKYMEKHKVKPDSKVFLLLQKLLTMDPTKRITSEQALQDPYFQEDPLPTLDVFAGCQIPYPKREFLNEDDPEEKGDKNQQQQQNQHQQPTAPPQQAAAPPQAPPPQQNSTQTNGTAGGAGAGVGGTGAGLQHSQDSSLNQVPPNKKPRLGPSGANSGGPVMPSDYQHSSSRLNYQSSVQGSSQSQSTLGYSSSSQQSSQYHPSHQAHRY
Sequence of Phosphatidylinositol 4,5-bisphosphate 3-kinase catalytic subunit alpha isoform (Homo sapiens) (P42336 whole entry, canonical isoform): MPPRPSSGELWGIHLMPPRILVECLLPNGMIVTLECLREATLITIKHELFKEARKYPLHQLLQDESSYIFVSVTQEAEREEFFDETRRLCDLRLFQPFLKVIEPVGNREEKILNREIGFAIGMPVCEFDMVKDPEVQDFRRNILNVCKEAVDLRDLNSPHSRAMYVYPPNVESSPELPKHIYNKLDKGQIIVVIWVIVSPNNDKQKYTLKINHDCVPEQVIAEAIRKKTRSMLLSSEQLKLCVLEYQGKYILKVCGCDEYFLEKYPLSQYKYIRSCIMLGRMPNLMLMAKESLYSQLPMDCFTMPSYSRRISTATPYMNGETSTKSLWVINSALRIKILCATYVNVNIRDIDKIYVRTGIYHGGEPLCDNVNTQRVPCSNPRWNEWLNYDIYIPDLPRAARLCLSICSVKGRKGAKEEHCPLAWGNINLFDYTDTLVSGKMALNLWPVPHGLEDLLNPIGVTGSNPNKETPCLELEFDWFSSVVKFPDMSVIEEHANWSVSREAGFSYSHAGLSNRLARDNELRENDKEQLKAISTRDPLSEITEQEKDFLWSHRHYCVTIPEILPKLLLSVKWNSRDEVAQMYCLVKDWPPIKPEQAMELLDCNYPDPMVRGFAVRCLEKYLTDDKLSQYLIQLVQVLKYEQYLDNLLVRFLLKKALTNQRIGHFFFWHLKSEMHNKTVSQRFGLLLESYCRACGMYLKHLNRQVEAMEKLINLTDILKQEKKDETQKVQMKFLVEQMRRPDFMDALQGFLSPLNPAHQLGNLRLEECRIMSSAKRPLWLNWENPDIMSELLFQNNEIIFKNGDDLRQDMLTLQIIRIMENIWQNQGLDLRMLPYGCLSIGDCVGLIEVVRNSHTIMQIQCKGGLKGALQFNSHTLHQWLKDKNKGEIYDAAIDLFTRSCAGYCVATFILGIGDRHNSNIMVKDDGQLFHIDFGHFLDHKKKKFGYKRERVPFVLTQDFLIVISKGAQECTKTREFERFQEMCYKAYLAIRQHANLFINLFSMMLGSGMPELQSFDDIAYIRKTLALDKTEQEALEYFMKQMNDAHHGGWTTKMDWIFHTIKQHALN
Sequence of Serine/threonine-protein kinase 16 (Homo sapiens) (O75716 whole entry): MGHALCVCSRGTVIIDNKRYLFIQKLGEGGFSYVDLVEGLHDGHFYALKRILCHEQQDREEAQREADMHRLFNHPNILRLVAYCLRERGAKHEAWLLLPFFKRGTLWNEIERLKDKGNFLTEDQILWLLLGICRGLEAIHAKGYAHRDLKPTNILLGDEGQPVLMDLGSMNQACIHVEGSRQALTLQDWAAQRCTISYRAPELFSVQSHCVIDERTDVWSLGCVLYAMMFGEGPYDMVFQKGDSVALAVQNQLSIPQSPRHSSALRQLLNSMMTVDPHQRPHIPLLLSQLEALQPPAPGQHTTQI

| inhibition [1] [%] | inhibition [2] [%] | inhibition [3] [%] | inhibition [4] [%] | inhibition [5] [%] | inhibition [6] [%] | inhibition [7] [%] | inhibition [8] [%] | inhibition [9] [%] | inhibition [10] [%] | inhibition [11] [%] | inhibition [12] [%] | inhibition [13] [%] | inhibition [14] [%] | inhibition [15] [%] | inhibition [16] [%] | inhibition [17] [%] | inhibition [18] [%] | inhibition [19] [%] | Structure (SMILES) |
| --- | --- | --- | --- | --- | --- | --- | --- | --- | --- | --- | --- | --- | --- | --- | --- | --- | --- | --- | --- |
| < 50 | < 50 | < 50 | < 50 | < 50 | < 50 | < 50 | < 50 | < 50 | < 50 | < 50 | < 50 | < 50 | < 50 | < 50 | < 50 | < 50 | < 50 | 90 | CN1CCN(c2ccc(-c3cnc4c(c3)N(Cc3cc(Cl)ccc3C(F)(F)F)CCN4)cn2)CC1 |
| – | – | < 50 | < 50 | < 50 | < 50 | < 50 | < 50 | – | < 50 | < 50 | < 50 | < 50 | < 50 | – | < 50 | – | < 50 | < 50 | O=C(O)c1ccc(-c2cnc3c(c2)N(Cc2cc(Cl)ccc2C(F)(F)F)CCN3)cc1 |
| – | – | < 50 | < 50 | < 50 | < 50 | < 50 | < 50 | 73.2 | < 50 | < 50 | – | < 50 | < 50 | – | < 50 | – | < 50 | < 50 | O=C(c1ccc(-c2cnc3c(c2)N(Cc2cc(Cl)ccc2C(F)(F)F)CCN3)cc1)N1CCC(N2CCCC2)CC1 |
| – | – | < 50 | < 50 | < 50 | < 50 | < 50 | < 50 | – | < 50 | < 50 | – | < 50 | < 50 | – | < 50 | – | < 50 | < 50 | COC1CCN(C(=O)c2ccc(-c3cnc4c(c3)N(Cc3cc(Cl)ccc3C(F)(F)F)CCN4)cc2)CC1 |
| < 50 | 88 | < 50 | < 50 | < 50 | < 50 | < 50 | < 50 | < 50 | < 50 | < 50 | < 50 | < 50 | < 50 | < 50 | < 50 | < 50 | < 50 | 74 | FC(F)(F)c1ccc(Cl)cc1CN1CCNc2ncc(-c3ccnc(N4CCNCC4)c3)cc21 |
| < 50 | < 50 | < 50 | < 50 | < 50 | < 50 | < 50 | < 50 | < 50 | < 50 | < 50 | < 50 | < 50 | < 50 | < 50 | < 50 | < 50 | < 50 | < 50 | CC(=O)N1CCN(c2cc(-c3cnc4c(c3)N(Cc3cc(Cl)ccc3C(F)(F)F)CCN4)ccn2)CC1 |
| < 50 | < 50 | < 50 | < 50 | < 50 | < 50 | < 50 | < 50 | < 50 | < 50 | < 50 | < 50 | < 50 | < 50 | < 50 | < 50 | < 50 | < 50 | < 50 | CN1CCN(c2ccc(-c3cnc4c(c3)N(Cc3cc(F)ccc3F)CCN4)cn2)CC1 |
| < 50 | < 50 | < 50 | < 50 | < 50 | < 50 | < 50 | < 50 | < 50 | < 50 | < 50 | 74 | < 50 | < 50 | < 50 | < 50 | < 50 | < 50 | < 50 | CN1CCN(c2ccc(-c3cnc4c(c3)N(Cc3c(F)ccc(F)c3Cl)CCN4)cn2)CC1 |
| – | – | < 50 | < 50 | < 50 | < 50 | < 50 | < 50 | – | < 50 | < 50 | – | < 50 | < 50 | – | < 50 | – | < 50 | < 50 | O=C(c1ccc(-c2cnc3c(c2)N(Cc2cc(Cl)ccc2C(F)(F)F)CCN3)cc1)N1CCCCC1 |
| < 50 | < 50 | < 50 | < 50 | < 50 | < 50 | < 50 | < 50 | < 50 | < 50 | < 50 | < 50 | < 50 | < 50 | < 50 | < 50 | < 50 | < 50 | < 50 | CN1CCN(c2ccc(-c3cnc4c(c3)N(Cc3cc(Cl)ccc3Cl)CCN4)cn2)CC1 |
